Measured values: ChEMBL document CHEMBL2380295, “Structure-activity studies on the side chain of a simplified analog of aplysiatoxin (aplog-1) with anti-proliferative activity” (Bioorg Med Chem, 2013)

What was measured:
[1] = Octanol-water partition coefficient, log P of the compound by HPLC analysis; format: physicochemical
Summary of the method: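 log P was estimated from HPLC retention, with column dead time measured using unretained formamide.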

[2] = system: DMS-273; experiment: Growth inhibition of human DMS273 cells after 48 hrs by sulforhodamine B assay; format: functional; details: DMS-273, 48 h
Summary of the method: (§1)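 Yamori 39-line human cancer panel, NCI method with modifications. Cells plated in RPMI 1640 plus 5% FBS, attached overnight, then exposed 48 h to compound at 10^-8, 10^-7, 10^-6, 10^-5 and 10^-4 M. Sulforhodamine B staining read at 525 nm; % growth = 100[(T−T0)/(C−T0)] from duplicate-point averages, with T0 the time-zero absorbance. GI50 is the concentration giving 50.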

[3] = system: NCI-H460; experiment: Growth inhibition of human NCI-H460 cells after 48 hrs by sulforhodamine B assay; format: functional; details: NCI-H460, 48 h; summary of the method: as §1
[4] = system: SNB-75; experiment: Growth inhibition of human SNB75 cells after 48 hrs by sulforhodamine B assay; format: functional; details: SNB-75, 48 h; summary of the method: as §1
[5] = Growth inhibition of human HBC5 cells after 48 hrs by sulforhodamine B assay; format: functional; details: HBC5, 48 h; summary of the method: as §1
[6] = molecular target: T1, Protein kinase C delta type (Homo sapiens, UniProt Q05655); experiment: Inhibition of [3H]PDBu binding to PKCdelta-C1A domain peptide (unknown origin)
Summary of the method: (§2)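 Competitive [3H]PDBu binding used 14 or 40 nM PKCδ C1 peptide and 20 nM [3H]PDBu (19.6 Ci/mmol), in 50 mM Tris-maleate (pH 7.4 at 4 °C) with 50 µg/mL phosphatidylserine, 3 mg/mL bovine γ-globulin and varied inhibitor concentrations. IC50 was taken as 50% inhibition of specific binding. Ki was derived by the Sharkey–Blumberg method.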

[7] = Cytotoxicity against human Raji cells assessed as cell viability at 10^-6 M; format: cell-based; details: read-out: Activity
[8] = Cytotoxicity against human Raji cells assessed as cell viability at 10^-7 M; format: cell-based; details: read-out: Activity
[9] = system: Human gammaherpesvirus 4; experiment: Induction of EBV-early antigen expressed in human Raji cells at 10^-6 M after 48 hrs by immunofluorescence assay relative to control; format: organism-based; details: human gammaherpesvirus 4, raji, 1 µM
Summary of the method: (§3)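 Raji B-lymphoblastoid cells (5 × 10^5/mL) in RPMI 1640 with 10% FBS, with 4 mM sodium n-butyrate as synergist and test compound at 10^-7 or 10^-6 M (final DMSO 0.4%). Incubated 48 h at 37 °C under 5% CO2. Smears were stained by indirect immunofluorescence using NPC patient serum and FITC anti-human IgG. At least 500 cells counted; % EA-positive recorded; n = 3, SEM.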

[10] = system: Human gammaherpesvirus 4; experiment: Induction of EBV-early antigen expressed in human Raji cells at 10^-7 M after 48 hrs by immunofluorescence assay relative to control; format: organism-based; details: human gammaherpesvirus 4, raji, 0.1 µM; summary of the method: as §3
[11] = system: PC-3; experiment: Growth inhibition of human PC3 cells after 48 hrs by sulforhodamine B assay; format: functional; details: PC-3, 48 h; summary of the method: as §1
[12] = system: DU-145; experiment: Growth inhibition of human DU145 cells after 48 hrs by sulforhodamine B assay; format: functional; details: DU-145, 48 h; summary of the method: as §1
[13] = system: MKN-74; experiment: Growth inhibition of human MKN74 cells after 48 hrs by sulforhodamine B assay; format: functional; details: MKN-74, 48 h; summary of the method: as §1
[14] = system: MKN-28; experiment: Growth inhibition of human MKN28 cells after 48 hrs by sulforhodamine B assay; format: functional; details: MKN-28, 48 h; summary of the method: as §1
[15] = system: MKN-45; experiment: Growth inhibition of human MKN45 cells after 48 hrs by sulforhodamine B assay; format: functional; details: MKN-45, 48 h; summary of the method: as §1
[16] = system: MKN-7; experiment: Growth inhibition of human MKN7 cells after 48 hrs by sulforhodamine B assay; format: functional; details: MKN-7, 48 h; summary of the method: as §1
[17] = system: St-4; experiment: Growth inhibition of human St-4 cells after 48 hrs by sulforhodamine B assay; format: functional; details: St-4, 48 h; summary of the method: as §1
[18] = Growth inhibition of human MKN1 cells after 48 hrs by sulforhodamine B assay; format: functional; details: MKN-1, 48 h; summary of the method: as §1
[19] = Growth inhibition of human RXF631L cells after 48 hrs by sulforhodamine B assay; format: functional; details: RXF 631, 48 h; summary of the method: as §1
[20] = system: ACHN; experiment: Growth inhibition of human ACHN cells after 48 hrs by sulforhodamine B assay; format: functional; summary of the method: as §1
[21] = system: OVCAR-8; experiment: Growth inhibition of human OVCAR8 cells after 48 hrs by sulforhodamine B assay; format: functional; details: OVCAR-8, 48 h; summary of the method: as §1
[22] = system: SK-OV-3; experiment: Growth inhibition of human SKOV3 cells after 48 hrs by sulforhodamine B assay; format: functional; details: SK-OV-3, 48 h; summary of the method: as §1
[23] = system: OVCAR-5; experiment: Growth inhibition of human OVCAR5 cells after 48 hrs by sulforhodamine B assay; format: functional; details: OVCAR-5, 48 h; summary of the method: as §1
[24] = system: OVCAR-3; experiment: Growth inhibition of human OVCAR3 cells after 48 hrs by sulforhodamine B assay; format: functional; details: OVCAR-3, 48 h; summary of the method: as §1
[25] = system: OVCAR-4; experiment: Growth inhibition of human OVCAR4 cells after 48 hrs by sulforhodamine B assay; format: functional; details: OVCAR-4, 48 h; summary of the method: as §1
[26] = system: DMS-114; experiment: Growth inhibition of human DMS114 cells after 48 hrs by sulforhodamine B assay; format: functional; details: DMS-114, 48 h; summary of the method: as §1
[27] = system: LOX IMVI; experiment: Growth inhibition of human LOXIMVI cells after 48 hrs by sulforhodamine B assay; format: functional; summary of the method: as §1
[28] = system: A549; experiment: Growth inhibition of human A549 cells after 48 hrs by sulforhodamine B assay; format: functional; details: A549, 48 h; summary of the method: as §1
[29] = system: NCI-H226; experiment: Growth inhibition of human NCI-H226 cells after 48 hrs by sulforhodamine B assay; format: functional; details: NCI-H226, 48 h; summary of the method: as §1
[30] = system: NCI-H522; experiment: Growth inhibition of human NCI-H522 cells after 48 hrs by sulforhodamine B assay; format: functional; details: NCI-H522, 48 h; summary of the method: as §1
[31] = system: HCT-116; experiment: Growth inhibition of human HCT116 cells after 48 hrs by sulforhodamine B assay; format: functional; details: HCT-116, 48 h; summary of the method: as §1
[32] = system: NCI-H23; experiment: Growth inhibition of human NCI-H23 cells after 48 hrs by sulforhodamine B assay; format: functional; details: NCI-H23, 48 h; summary of the method: as §1
[33] = system: HCT-15; experiment: Growth inhibition of human HCT15 cells after 48 hrs by sulforhodamine B assay; format: functional; details: HCT-15, 48 h; summary of the method: as §1
[34] = system: KM12; experiment: Growth inhibition of human KM12 cells after 48 hrs by sulforhodamine B assay; format: functional; details: KM12, 48 h; summary of the method: as §1
[35] = system: HT-29; experiment: Growth inhibition of human HT-29 cells after 48 hrs by sulforhodamine B assay; format: functional; details: HT-29, 48 h; summary of the method: as §1
[36] = system: SNB-78; experiment: Growth inhibition of human SNB78 cells after 48 hrs by sulforhodamine B assay; format: functional; details: SNB-78, 48 h; summary of the method: as §1
[37] = Growth inhibition of human HCC2998 cells after 48 hrs by sulforhodamine B assay; format: functional; details: HCC 2998, 48 h; summary of the method: as §1
[38] = system: SF-539; experiment: Growth inhibition of human SF539 cells after 48 hrs by sulforhodamine B assay; format: functional; details: SF-539, 48 h; summary of the method: as §1
[39] = system: SF-295; experiment: Growth inhibition of human SF295 cells after 48 hrs by sulforhodamine B assay; format: functional; details: SF-295, 48 h; summary of the method: as §1
[40] = system: U-251; experiment: Growth inhibition of human U251 cells after 48 hrs by sulforhodamine B assay; format: functional; details: U-251, 48 h; summary of the method: as §1
[41] = system: SF-268; experiment: Growth inhibition of human SF268 cells after 48 hrs by sulforhodamine B assay; format: functional; details: SF-268, 48 h; summary of the method: as §1
[42] = system: MCF7; experiment: Growth inhibition of human MCF7 cells after 48 hrs by sulforhodamine B assay; format: functional; details: MCF7, 48 h; summary of the method: as §1
[43] = system: MDA-MB-231; experiment: Growth inhibition of human MDA-MB-231 cells after 48 hrs by sulforhodamine B assay; format: functional; details: MDA-MB-231, 48 h; summary of the method: as §1
[44] = Growth inhibition of human BSY1 cells after 48 hrs by sulforhodamine B assay; format: functional; details: BSY-1, 48 h; summary of the method: as §1
[45] = Growth inhibition of human HBC4 cells after 48 hrs by sulforhodamine B assay; format: functional; details: HBC4, 48 h; summary of the method: as §1
[46] = molecular target: T1, Protein kinase C delta type; experiment: Inhibition of [3H]PDBu binding to PKCdelta-C1B domain peptide (unknown origin); summary of the method: as §2

T1 sequence (Q05655 whole entry, the tested form may be a part): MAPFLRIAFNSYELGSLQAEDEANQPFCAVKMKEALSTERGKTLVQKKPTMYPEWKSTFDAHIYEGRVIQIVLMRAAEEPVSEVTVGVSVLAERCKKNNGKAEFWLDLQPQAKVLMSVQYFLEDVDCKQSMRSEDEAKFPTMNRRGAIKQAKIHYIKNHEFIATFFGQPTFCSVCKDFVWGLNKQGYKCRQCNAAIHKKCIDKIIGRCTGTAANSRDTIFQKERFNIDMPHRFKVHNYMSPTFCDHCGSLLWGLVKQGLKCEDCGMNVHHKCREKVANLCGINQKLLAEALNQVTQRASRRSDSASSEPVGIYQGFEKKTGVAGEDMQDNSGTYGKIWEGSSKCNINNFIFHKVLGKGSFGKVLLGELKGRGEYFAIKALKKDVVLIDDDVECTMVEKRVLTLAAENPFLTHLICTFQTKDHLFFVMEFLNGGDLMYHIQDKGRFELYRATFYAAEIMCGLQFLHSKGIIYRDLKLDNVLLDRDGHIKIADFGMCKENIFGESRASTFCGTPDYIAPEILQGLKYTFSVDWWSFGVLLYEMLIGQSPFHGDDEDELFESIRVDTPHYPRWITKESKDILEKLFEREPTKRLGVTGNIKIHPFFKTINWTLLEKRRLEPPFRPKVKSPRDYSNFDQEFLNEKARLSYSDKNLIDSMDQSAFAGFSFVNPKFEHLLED

CC1(C)CC[C@@H]2CC(=O)O[C@@H](CO)CC(=O)O[C@@H]3C[C@@H](CCCCc4ccccc4)O[C@@]1(C3)O2
logP [1]: 4.8

CC1(C)CC[C@@H]2CC(=O)O[C@@H](CO)CC(=O)O[C@@H]3C[C@@H](CCCCc4cccc(O)c4)O[C@@]1(C3)O2
GI50 [2]: 12.6 µM
GI50 [3]: 2.51 µM
GI50 [4]: 15.8 µM
GI50 [5]: 17.4 µM

C[C@H]1[C@@H]2C[C@@]3(O[C@H](CCC3(C)C)CC(=O)O[C@@H](CO)CC(=O)O2)O[C@@H]1CCCCc1cccc(O)c1
Ki [6]: 0.022 µM

CC(=O)Nc1ccc(O)cc1CCCC[C@@H]1C[C@@H]2C[C@@]3(O[C@H](CCC3(C)C)CC(=O)O[C@@H](CO)CC(=O)O2)O1
viability at 1 µM [7]: 60%
viability at 0.1 µM [8]: 60%
Activity [9]: 2.1%
Activity [10]: 2%
GI50 [11]: > 100 µM
GI50 [12]: > 100 µM
GI50 [13]: 70.8 µM
GI50 [14]: 87.1 µM
GI50 [15]: > 100 µM
GI50 [16]: > 100 µM
GI50 [17]: > 100 µM
GI50 [18]: > 100 µM
GI50 [19]: > 100 µM
GI50 [20]: > 100 µM
GI50 [21]: > 100 µM
GI50 [22]: > 100 µM
GI50 [23]: > 100 µM
GI50 [24]: > 100 µM
GI50 [25]: > 100 µM
GI50 [26]: 55 µM
GI50 [27]: 74.1 µM
GI50 [28]: > 100 µM
GI50 [2]: 43.7 µM
GI50 [3]: > 100 µM
GI50 [29]: 53.7 µM
GI50 [30]: > 100 µM
GI50 [31]: > 100 µM
GI50 [32]: > 100 µM
GI50 [33]: > 100 µM
GI50 [34]: > 100 µM
GI50 [35]: > 100 µM
GI50 [36]: > 100 µM
GI50 [37]: 72.4 µM
GI50 [38]: > 100 µM
GI50 [4]: > 100 µM
GI50 [39]: 60.3 µM
GI50 [40]: > 100 µM
GI50 [41]: > 100 µM
GI50 [42]: > 100 µM
GI50 [43]: > 100 µM
GI50 [44]: > 100 µM
GI50 [5]: > 100 µM
GI50 [45]: > 100 µM
logP [1]: 2.3
Ki [6]: 8.7 µM
Ki [46]: 0.69 µM
